According to ChEMBL document CHEMBL4033712, “Synthesis and biological evaluation of new C-12(α/β)-(N-) sulfamoyl-phenylamino-14-deoxy-andrographolide derivatives as potent anti-cancer agents” (Bioorg Med Chem Lett, 2017):

Assays:
PC-3 = assay: Growth inhibition of human PC3 cells incubated for 48 hrs by sulforhodamine B assay; type: functional; details: PC-3, 48 h; for CC50: read-out: LC50 (the source's name)
In short: (§1)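 NCI-60 five-dose screen at 0.01, 0.1, 1, 10 and 100 µM, 48 h incubation, sulforhodamine B end point. GI50 (50% decrease in net growth), TGI (total growth inhibition) and LC50 (net 50% loss of initial cells) taken from log concentration versus % growth inhibition curves.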

SNB-75 = assay: Growth inhibition of human SNB75 cells incubated for 48 hrs by sulforhodamine B assay; type: functional; details: SNB-75, 48 h; for CC50: read-out: LC50 (the source's name)
In short: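 NCI 60 human tumour cell line panel, five-dose study at 0.01, 0.1, 1, 10 and 100 µM, 48 h incubation. Sulforhodamine B protein-binding dye end point. GI50 (50% decrease in net cell growth), TGI (total growth inhibition) and LC50 (net 50% loss of initial cells) read from log concentration versus % growth inhibition curves.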

OVCAR-4 = assay: Growth inhibition of human OVCAR4 cells incubated for 48 hrs by sulforhodamine B assay; type: functional; details: OVCAR-4, 48 h; in short: as §1
NHDF = assay: (§2) Growth inhibition of human NHDF after 72 hrs by CellTiter-Glo luminescent cell viability assay; type: cell-based; details: nhdf, 72 h
[1] = as §2; type: cell-based; details: NHDF cells
Malme-3M = assay: Growth inhibition of human MALME-3M cells incubated for 48 hrs by sulforhodamine B assay; type: functional; in short: as §1

Structure (SMILES) | GI50 (PC-3) [µM] | TGI (PC-3) [µM] | CC50 (PC-3) [µM] | GI50 (SNB-75) [µM] | TGI (SNB-75) [µM] | CC50 (SNB-75) [µM] | GI50 (OVCAR-4) [µM] | LC50 (OVCAR-4) [µM] | TGI (OVCAR-4) [µM] | growth inhibition (GI) (NHDF) | GI50 at 72 h [1] [µM] | LC50 (NHDF) [µM] | GI50 (Malme-3M) [µM] | TGI (Malme-3M) [µM] | CC50 (Malme-3M; read-out: LC50 (the source's name)) [µM]
C=C1CC[C@@H]2[C@](C)(COC(C)=O)[C@H](OC(C)=O)CC[C@@]2(C)[C@H]1CC(Nc1ccc(S(=O)(=O)Nc2ncccn2)cc1)C1=CCOC1=O (stereo partly drawn) | 2.11 | 5.07 | 17.5 | 1.27 | 3.23 | 8.2 | 1.85 | 19.3 | 5.26 | Non-Toxic |  |  |  |  | 
C=C1CC[C@@H]2[C@](C)(COC(C)=O)[C@H](OC(C)=O)CC[C@@]2(C)[C@H]1CC(Nc1ccc(S(=O)(=O)Nc2ccc(Cl)nn2)cc1)C1=CCOC1=O (stereo partly drawn) | 2.24 | 5.25 | 15.8 | 1.44 | 5.9 | 24.3 | 1.47 | 6.82 | 3.17 |  | 1.54 | 3.496358 | 1.72 | 3.9 | 8.84
C=C1CC[C@@H]2[C@](C)(COC(C)=O)[C@H](OC(C)=O)CC[C@@]2(C)[C@H]1CC(Nc1ccc(S(=O)(=O)Nc2nccc(C)n2)cc1)C1=CCOC1=O (stereo partly drawn) | 4.46 | 15.7 | 43.3 | 2.69 | 14.9 | 38.6 | 4.37 | 41.4 | 15.8 |  |  |  |  |  | 
C=C1CC[C@@H]2[C@](C)(COC(C)=O)[C@H](OC(C)=O)CC[C@@]2(C)[C@H]1CC(Nc1ccc(S(=O)(=O)Nc2nccs2)cc1)C1=CCOC1=O (stereo partly drawn) | 7.74 | 21.5 | 52.2 | 2.83 | 15.6 | 39.5 | 4.53 | 43.9 | 17.7 |  |  |  |  |  | 
C=C1CC[C@@H]2[C@](C)(COC(C)=O)[C@H](OC(C)=O)CC[C@@]2(C)[C@H]1CC(Nc1ccc(S(=O)(=O)Nc2cc(C)on2)cc1)C1=CCOC1=O (stereo partly drawn) | 1.98 | 4.31 | 9.4 | 2.03 | 11.5 | 33.9 | 2.91 | 35.1 | 10.5 |  |  |  | 1.89 | 4 | 
